The source made the active and inactive calls. No cut-off for these calls is given here.
Key:
[1] = biological target: T1, Prostaglandin G/H synthase 1 (Ovis aries, UniProt P05979); assay: Inhibition of ovine COX-1 assessed as decrease in prostaglandin production using arachidonic acid as substrate incubated with enzyme for 10 mins prior to substrate challenge by enzyme immunoassay
T1 sequence (P05979 whole entry): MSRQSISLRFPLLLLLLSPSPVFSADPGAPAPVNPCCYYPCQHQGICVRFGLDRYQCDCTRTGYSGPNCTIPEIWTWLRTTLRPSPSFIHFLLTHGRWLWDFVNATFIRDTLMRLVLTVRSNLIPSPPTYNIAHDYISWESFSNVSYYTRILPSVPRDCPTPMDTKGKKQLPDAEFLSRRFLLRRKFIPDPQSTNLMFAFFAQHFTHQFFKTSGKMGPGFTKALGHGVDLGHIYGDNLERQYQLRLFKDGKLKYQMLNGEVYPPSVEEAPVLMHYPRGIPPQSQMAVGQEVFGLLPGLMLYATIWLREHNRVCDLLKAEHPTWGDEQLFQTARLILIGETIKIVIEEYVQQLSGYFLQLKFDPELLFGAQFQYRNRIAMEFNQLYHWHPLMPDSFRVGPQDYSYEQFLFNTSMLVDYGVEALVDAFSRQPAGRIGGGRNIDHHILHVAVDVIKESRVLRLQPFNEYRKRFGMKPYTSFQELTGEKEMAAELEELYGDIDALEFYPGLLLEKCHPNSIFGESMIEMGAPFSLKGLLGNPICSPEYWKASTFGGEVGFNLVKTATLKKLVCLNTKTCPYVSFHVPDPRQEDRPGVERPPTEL
Method in brief: (§1)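 Ovine COX-1 EIA kit run in triplicate. Compounds were at 10^-5 to 10^-8 M. Enzyme and compound were incubated 10 min at 37 °C, then arachidonic acid was added for 2 min. The reaction was stopped with 1 M HCl and reduced with stannous chloride. Prostaglandins were quantified by AChE-tracer competitive EIA (18 h at room temperature, Ellman's reagent, read at 420 nm) against a 100% activity control.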

Solanum tuberosum [2] = assay: Inhibition of potato 5-LOX assessed as decrease in leukotriene production using arachidonic acid as substrate at 10 nM by enzyme immunoassay
Solanum tuberosum [3] = assay: Inhibition of potato 5-LOX assessed as decrease in leukotriene production using arachidonic acid as substrate at 0.1 uM by enzyme immunoassay
Method in brief: (§2)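 Potato 5-LOX assay in buffer with DMSO solvent control. Compounds were tested at final well concentrations of 10^-5 to 10^-8 M in duplicate. Reaction was started with arachidonic acid and the plate shaken 5 min. Chromogen was added to stop the reaction, followed by 30 min incubation and reading at 500 nm. Activity was compared with 100% initial-activity wells.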

[4] = biological target: T2, Prostaglandin G/H synthase 1 (Ovis aries) (UniProt P05979); assay: Inhibition of ovine COX-1 assessed as decrease in prostaglandin production using arachidonic acid as substrate at 10 uM incubated with enzyme for 10 mins prior to substrate challenge by enzyme immunoassay; method in brief: as §1
T2 sequence (whole entry): T1 sequence (P05979 whole entry)

[5] = Inhibition of potato 5-LOX assessed as decrease in leukotriene production using arachidonic acid as substrate by enzyme immunoassay; set-up: species or system Solanum tuberosum; method in brief: as §2
[6] = biological target: T2, Prostaglandin G/H synthase 1 (Ovis aries); assay: Inhibition of ovine COX-1 assessed as decrease in prostaglandin production using arachidonic acid as substrate at 0.1 uM incubated with enzyme for 10 mins prior to substrate challenge by enzyme immunoassay; method in brief: as §1
[7] = biological target: T2, Prostaglandin G/H synthase 1 (Ovis aries); assay: Inhibition of ovine COX-1 assessed as decrease in prostaglandin production using arachidonic acid as substrate at 1 uM incubated with enzyme for 10 mins prior to substrate challenge by enzyme immunoassay; method in brief: as §1
Solanum tuberosum [8] = assay: Inhibition of potato 5-LOX assessed as decrease in leukotriene production using arachidonic acid as substrate at 1 uM by enzyme immunoassay
Mus musculus [9] = assay: Analgesic activity in Swiss albino mouse assessed as decrease in capsaicin-induced paw lickings at 25 mg/kg, ip administered 30 mins before capsaicin injection; assay type: functional; conditions: route intraperitoneal
Method in brief: (§3)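 Capsaicin […] was injected into the plantar surface of the right hind paw. Swiss albino mice (25–35 g, either sex, groups of 6) were pretreated i.p. 30 min beforehand; saline 0.5 mL was the control. Time spent licking and twitching was recorded over 10 min. Results are mean ± SEM (n = 6), analysed by one-way ANOVA with Tukey's test.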

Solanum tuberosum [10] = assay: Inhibition of potato 5-LOX assessed as decrease in leukotriene production using arachidonic acid as substrate at 10 uM by enzyme immunoassay; method in brief: as §2
[11] = biological target: T3, Prostaglandin G/H synthase 2 (Homo sapiens) (UniProt P35354)
T3 sequence (whole entry): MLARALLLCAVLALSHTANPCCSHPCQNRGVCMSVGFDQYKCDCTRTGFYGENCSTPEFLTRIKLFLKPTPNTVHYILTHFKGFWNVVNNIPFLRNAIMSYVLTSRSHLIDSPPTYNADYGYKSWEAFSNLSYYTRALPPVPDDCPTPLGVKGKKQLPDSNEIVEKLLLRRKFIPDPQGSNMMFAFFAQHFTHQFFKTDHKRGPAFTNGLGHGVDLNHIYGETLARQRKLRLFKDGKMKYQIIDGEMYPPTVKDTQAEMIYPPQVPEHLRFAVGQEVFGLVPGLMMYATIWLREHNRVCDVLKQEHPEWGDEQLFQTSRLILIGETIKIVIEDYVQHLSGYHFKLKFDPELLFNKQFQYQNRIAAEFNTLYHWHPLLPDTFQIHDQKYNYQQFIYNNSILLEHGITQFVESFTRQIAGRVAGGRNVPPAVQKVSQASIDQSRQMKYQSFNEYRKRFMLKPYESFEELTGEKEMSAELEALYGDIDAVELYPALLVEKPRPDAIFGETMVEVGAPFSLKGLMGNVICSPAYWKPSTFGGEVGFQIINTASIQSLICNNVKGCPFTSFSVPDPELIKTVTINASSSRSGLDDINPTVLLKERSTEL

[12] = biological target: Prostaglandin G/H synthase 1 (Homo sapiens) (UniProt P23219)
Mus musculus [13] = assay: Analgesic activity in Swiss albino mouse assessed as decrease in capsaicin-induced paw lickings at 10 mg/kg, ip administered 30 mins before capsaicin injection; assay type: functional, organism-based; set-up: dose 10 mg/kg; method in brief: as §3
[14] = biological target: Prostaglandin G/H synthase 1 (Homo sapiens) (UniProt P23219); assay: Binding affinity to COX-1 (unknown origin) at 0.35 mM after 30 mins by [13C] NMR spectroscopy; conditions: in the assay text read “[1H] NMR” for “[13C] NMR”
Method in brief: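 Compound was 0.35 mM in DMSO-d6, with 12 (0.08 mM) COX-1 or COX-2 added. Samples were incubated at 37 °C and 1H NMR spectra were recorded every 30 min. D2O exchange was used to assign NH signals.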

Mus musculus [15] = assay: Analgesic activity in Swiss albino mouse assessed as decrease in capsaicin-induced paw lickings at 5 mg/kg, ip administered 30 mins before capsaicin injection; assay type: functional; conditions: route intraperitoneal; method in brief: as §3

Prostaglandin G/H synthase 1 (Homo sapiens), sequence (P23219 whole entry): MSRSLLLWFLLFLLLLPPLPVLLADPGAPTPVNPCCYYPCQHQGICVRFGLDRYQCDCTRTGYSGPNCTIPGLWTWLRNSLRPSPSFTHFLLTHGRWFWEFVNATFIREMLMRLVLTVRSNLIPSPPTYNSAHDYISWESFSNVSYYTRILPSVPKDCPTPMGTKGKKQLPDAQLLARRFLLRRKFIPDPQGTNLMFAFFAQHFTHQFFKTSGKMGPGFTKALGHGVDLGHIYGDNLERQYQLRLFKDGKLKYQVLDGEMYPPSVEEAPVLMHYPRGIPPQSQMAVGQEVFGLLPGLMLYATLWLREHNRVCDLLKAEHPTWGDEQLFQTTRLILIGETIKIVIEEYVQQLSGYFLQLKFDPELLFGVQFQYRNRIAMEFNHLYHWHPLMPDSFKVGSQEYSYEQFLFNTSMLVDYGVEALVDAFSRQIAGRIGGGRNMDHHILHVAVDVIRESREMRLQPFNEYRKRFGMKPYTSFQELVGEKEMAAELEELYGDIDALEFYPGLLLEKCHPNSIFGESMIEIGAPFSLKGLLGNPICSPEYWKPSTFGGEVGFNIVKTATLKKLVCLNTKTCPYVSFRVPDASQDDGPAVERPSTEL

For `CC1=NN(c2cccc(Cl)c2)C(=O)/C1=C/c1coc2c([N+](=O)[O-])cc(F)cc2c1=O`, the IC50 [1] was > 10000 nM, the inhibition (Solanum tuberosum [2]) was 8.62% and the inhibition (Solanum tuberosum [3]) was 22.4%. It also gave an inhibition [4] of 27.9%, an IC50 [5] of 7400 nM and an inhibition [6] of 15%. The inhibition [7] was 18% and the inhibition (Solanum tuberosum [8]) was 46.5%.

Compound `CC(C)c1ccc2occ(/C=C3/C(=O)N(c4c(Cl)cccc4Cl)c4ccccc43)c(=O)c2c1` has an IC50 [1] of 650 nM, an inhibition (Solanum tuberosum [2]) of 30.1% and an inhibition (Solanum tuberosum [3]) of 44.8%. For the same compound, the inhibition [4] was 64.6%, the IC50 [5] was 20 nM and the inhibition [6] was 47%. The inhibition [7] was 56% and the inhibition (Solanum tuberosum [8]) was 81%.

`O=C(O)Cc1ccccc1Nc1c(Cl)cccc1Cl` [DICLOFENAC] showed an inhibition in vivo at 25 mg/kg (Mus musculus [9]) of 68%.

Work on `O=C1/C(=C/c2coc3ccccc3c2=O)c2ccccc2N1c1c(Cl)cccc1Cl` yielded an IC50 [1] of 4.7 nM, an inhibition (Solanum tuberosum [3]) of 20% and an inhibition [4] of 80.3%. The inhibition (Solanum tuberosum [10]) was 8.62%, the inhibition [6] was 63% and the inhibition [7] was 75%. The inhibition (Solanum tuberosum [8]) was 15.5%.

For `O=C1/C(=C/c2coc3ccc(Br)cc3c2=O)c2ccccc2N1c1c(Cl)cccc1Cl`, the IC50 [1] was 630 nM, the inhibition (Solanum tuberosum [2]) was 25% and the inhibition (Solanum tuberosum [3]) was 37%. The inhibition [4] was 80.3%, the IC50 [5] was 10000 nM and the inhibition (Solanum tuberosum [10]) was 50%. The inhibition [6] was 44.4% and the inhibition [7] was 60%.

Work on `CCCCC/C=C\C/C=C\C/C=C\C/C=C\CCCC(=O)O` yielded a Ka [11] of 0.18 ×10⁴ /M and a Ka [12] of 0.39 ×10⁴ /M.

In the case of `CC(=O)Oc1ccccc1C(=O)O`, the Ka [11] is reported as 0.22 ×10⁴ /M and the Ka [12] is reported as 0.93 ×10⁴ /M.

In the case of `O=C1Nc2ccccc2/C1=C/c1coc2ccc(Br)cc2c1=O`, the IC50 [1] is reported as 6750 nM, the inhibition [4] is reported as 40.5% and the inhibition [6] is reported as 20%. The inhibition [7] was 30.4% and the inhibition (Solanum tuberosum [8]) was 77.6%.

In the case of `O=C1Nc2ccccc2/C1=C/c1coc2ccccc2c1=O`, the IC50 [1] is reported as 1350 nM, the Ka [11] is reported as 0.75 ×10⁴ /M and the inhibition (Solanum tuberosum [3]) is reported as 22.4%. For the same compound, the Ka [12] was 0.29 ×10⁴ /M, the inhibition [4] was 51.6% and the inhibition (Mus musculus [13]) was “Active”. For the same compound, the inhibition (Solanum tuberosum [10]) was 74.1%, the inhibition [6] was 35% and the Activity [14] was “Active”. The inhibition in vivo at 5 mg/kg (Mus musculus [15]) was 76% and the inhibition [7] was 43%.

— ChEMBL document CHEMBL3351295, “Rational design, synthesis and evaluation of chromone-indole and chromone-pyrazole based conjugates: identification of a lead for anti-inflammatory drug” (Eur J Med Chem, 2014)
